Data taken from ChEMBL document CHEMBL1154340, “Biphenyls from Berberis koreana” (J Nat Prod, 2009).

Columns and labels:
[1] = system: A549; assay: Cytotoxicity against human A549 cells by SRB assay; assay type: functional, cell-based
[2] = system: SK-MEL-2; assay: Cytotoxicity against human SK-MEL-2 cells by SRB assay; assay type: functional, cell-based
[3] = system: SK-OV-3; assay: Cytotoxicity against human SKOV3 cells by SRB assay; assay type: functional, cell-based
[4] = system: HCT-15; assay: Cytotoxicity against human HCT15 cells by SRB assay; assay type: functional, cell-based
[5] = system: BV-2; assay: Antiinflammatory activity in mouse BV2 cells assessed as effect on LPS-stimulated nitrite accumulation after 24 hrs by Griess reagent method; assay type: functional, cell-based; conditions: BV-2, 24 h
Outline: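 Nitrite, the stable NO oxidation product, measured in culture supernatant by Griess reaction: 50 µL supernatant mixed with equal volume of reagent (1% sulfanilamide, 0.1% N-1-naphthylethylenediamine dihydrochloride in 5% phosphoric acid). Absorbance at 540 nm read after 10 min. Sodium nitrite standard used for quantitation. L-NMMA served as positive control. IC50 values reported.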

[6] = Cytotoxicity against mouse BV2 cells by MTT assay; assay type: cell-based; conditions: bv-2
Outline: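 Viability of the same cultures determined by MTT (3-[4,5-dimethylthiazol-2-yl]-2,5-diphenyltetrazolium bromide) assay.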

Question: For `COc1cc(-c2ccccc2O)cc(OC)c1OC`, which IC50 [1] is on record?
Answer: > 10 µM

Question: And the IC50 [2]?
Answer: > 10 µM

Question: And the IC50 [3]?
Answer: > 10 µM

Question: What about the IC50 [4] of the same molecule?
Answer: > 10 µM

Question: And the IC50 [5]?
Answer: 50.6 µM

Question: For `COc1cc(OC)cc(-c2ccccc2O)c1`, which IC50 [1] is on record?
Answer: > 10 µM

Question: What about the IC50 [2] of the same molecule?
Answer: > 10 µM

Question: And the IC50 [3]?
Answer: > 10 µM

Question: And the IC50 [4]?
Answer: > 10 µM

Question: What about the IC50 [5] of the same molecule?
Answer: 32.1 µM

Question: Which results are given for `COc1cc(-c2ccccc2)cc(O)c1O`?
Answer: IC50 [1]: > 10 µM; IC50 [2]: > 10 µM; IC50 [3]: > 10 µM; IC50 [4]: > 10 µM

Question: With `COc1cc(-c2ccccc2O)cc(OC)c1O` as the molecule, how does the IC50 [1] read?
Answer: > 10 µM

Question: What about the IC50 [2] of the same molecule?
Answer: > 10 µM

Question: What about the IC50 [3] of the same molecule?
Answer: > 10 µM

Question: And the IC50 [4]?
Answer: > 10 µM

Question: Which IC50 [1] does the source give for `COc1cc2c(oc3cc(O)ccc32)c(OC)c1O` here?
Answer: > 10 µM

Question: What about the IC50 [2] of the same molecule?
Answer: > 10 µM

Question: And the IC50 [3]?
Answer: > 10 µM

Question: And the IC50 [4]?
Answer: > 10 µM

Question: With `COc1cc2c(oc3cccc(O)c32)c(OC)c1O` as the molecule, how does the IC50 [1] read?
Answer: > 10 µM

Question: And the IC50 [2]?
Answer: > 10 µM

Question: And the IC50 [3]?
Answer: > 10 µM

Question: And the IC50 [4]?
Answer: > 10 µM

Question: For `COc1ccc2c(oc3c(OC)c(OC)c(O)cc32)c1O`, which IC50 [1] is on record?
Answer: > 10 µM

Question: What about the IC50 [2] of the same molecule?
Answer: > 10 µM

Question: What about the IC50 [3] of the same molecule?
Answer: > 10 µM

Question: What about the IC50 [4] of the same molecule?
Answer: > 10 µM

Question: And the IC50 [5]?
Answer: 33 µM

Question: Which IC50 [1] does the source give for `COc1cc(OC)cc(-c2ccc(O)cc2)c1` here?
Answer: > 10 µM

Question: What about the IC50 [2] of the same molecule?
Answer: > 10 µM

Question: What about the IC50 [3] of the same molecule?
Answer: > 10 µM

Question: What about the IC50 [4] of the same molecule?
Answer: > 10 µM

Question: Which IC50 [1] does the source give for `COc1cc(O)cc(-c2ccccc2)c1` here?
Answer: > 10 µM

Question: What about the IC50 [2] of the same molecule?
Answer: > 10 µM

Question: And the IC50 [3]?
Answer: > 10 µM

Question: What about the IC50 [4] of the same molecule?
Answer: > 10 µM

Question: Which IC50 [1] does the source give for `COc1cc(OC)cc(-c2ccccc2)c1` here?
Answer: > 10 µM

Question: And the IC50 [2]?
Answer: > 10 µM

Question: And the IC50 [3]?
Answer: > 10 µM

Question: What about the IC50 [4] of the same molecule?
Answer: > 10 µM

Question: For `COc1cc(-c2ccccc2)cc(OC)c1O` [AUCUPARIN], which IC50 [1] is on record?
Answer: > 10 µM

Question: What about the IC50 [2] of the same molecule?
Answer: > 10 µM

Question: And the IC50 [3]?
Answer: > 10 µM

Question: And the IC50 [4]?
Answer: > 10 µM

Question: For `COc1cc(-c2ccccc2)cc(Oc2c(OC)cc([C@@H](O)[C@H](O)CO)cc2OC)c1O` [BERBEKORIN A], which IC50 [1] is on record?
Answer: 8.2 µM

Question: And the Activity [6]?
Answer: Toxic

Question: What about the IC50 [2] of the same molecule?
Answer: 4.4 µM

Question: And the IC50 [4]?
Answer: 7 µM

Question: What does the source list for `COc1cc2c(oc3ccccc32)c(OC)c1O` [ERIOBOFURAN]?
Answer: IC50 [1]: > 10 µM; IC50 [2]: > 10 µM; IC50 [3]: > 10 µM; IC50 [4]: > 10 µM

Question: Which results are given for `COc1cc(-c2ccccc2)cc(OC)c1OC` [METHOXY AUCUPARIN]?
Answer: IC50 [1]: > 10 µM; IC50 [2]: > 10 µM; IC50 [3]: > 10 µM; IC50 [4]: > 10 µM; IC50 [5]: 21.9 µM
